Published values gathered from unrelated publications.
Protocols differ between the studies behind these lines.
Observed: metabolic stability
Species: rat

SMILES | medium | concentration | pH | half-life [min]
COc1ccc(Cn2cc(CO[C@@H]3O[C@H]4[C@H](OC[C@H]4O)[C@H]3O)nn2)cc1 | liver microsomes |  |  | 120
COc1ncccc1Cn1nc(-c2ccc(CO)o2)c2ccccc21 | liver microsomes | 1 µM | pH 7.4 | 6
C=CCn1c(=O)c2cnc(Nc3ccc(N4CCN(C)CC4)cc3)nc2n1-c1ccc2c(n1)[C@@](O)(CC)CC2 | hepatocytes |  |  | 175
Cc1[nH]c(C)c(S(=O)(=O)Nc2ccc(C(F)(F)F)c(Cl)c2Cl)c1C(=O)N1CCC(F)(F)C1 | liver microsomes |  |  | 32
NCc1ccc(-c2nn(Cc3ccccc3)c3ccccc23)o1 | liver microsomes |  |  | 85
N#Cc1ccc(C[C@H](Nc2nnc(-c3ccc(Br)cc3)o2)C(=O)N2CCc3ccccc32)cc1 | liver microsomes | 10 µM | pH 7.4 | 27
O=C1CCC(N2Cc3cc(C4CCN(Cc5ccccc5)CC4)ccc3C2=O)C(=O)N1 (stereo not shown) | liver microsomes | 1 µM |  | > 60
N#Cc1ccc(C[C@H](Nc2nnc(-c3cccc(F)c3)s2)C(=O)N2CCc3ccccc32)cc1 | liver microsomes | 10 µM | pH 7.4 | 47
NCc1ccc(-c2nn(Cc3ccncc3)c3ccccc23)o1 | liver microsomes | 1 µM | pH 7.4 | ~17
N#Cc1ccc(C[C@H](Nc2c(Nc3ccc(F)cc3)c(=O)c2=O)C(=O)N2CCc3ccccc32)cc1 | liver microsomes | 10 µM | pH 7.4 | 20
Cc1[nH]c(C)c(S(=O)(=O)Nc2ccc(C(F)(F)F)c(Cl)c2)c1C(=O)N1CCC(F)(F)C1 | liver microsomes |  |  | 8
COc1cnccc1Cn1nc(-c2ccc(CO)o2)c2ccccc21 | liver microsomes | 1 µM | pH 7.4 | 7
N#Cc1ccc(C[C@H](Nc2nnc(-c3ccc(Br)cc3)s2)C(=O)N2CCc3ccccc32)cc1 | liver microsomes | 10 µM | pH 7.4 | 15
